Measurements published in ChEMBL document CHEMBL5608214, “Novel tetrasubstituted 5-Arylamino pyrazoles able to interfere with angiogenesis and Ca2+ mobilization” (Eur J Med Chem, 2024).
Activity calls are given as the source filed them. The rule behind the calls is not given here.

Assays:
HeLa = experiment: Antiproliferative activity against human HeLa cells assessed as cell growth at 10 uM incubated for 48 hrs by MTT assay relative to control; assay type: functional; settings: read-out: Activity
How it was run: (§1)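 Cells in DMEM with 10 % FBS, 2 mM glutamine and pen-strep, 37 °C, 5 % CO₂, plated to reach 80–90 % confluence at endpoint. At 16 h, compounds were added from a 10 mM DMSO stock to 10 μM final. After 48 h, MTT (2 mg/mL in PBS) was added for 4 h, formazan dissolved in DMSO, and OD read at 570 nm. Results are % of solvent control; three runs, six replicates each, mean ± SD.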

MCF7 = experiment: Antiproliferative activity against human MCF7 cells assessed as cell growth at 10 uM incubated for 48 hrs by MTT assay relative to control; assay type: functional; settings: read-out: Activity; how it was run: as §1
MDA-MB-231 = experiment: Antiproliferative activity against human MDA-MB-231 cells assessed as cell growth at 10 uM incubated for 48 hrs by MTT assay relative to control; assay type: functional; settings: read-out: Activity; how it was run: as §1
SK-OV-3 = experiment: Antiproliferative activity against human SK-OV-3 cells assessed as cell growth at 10 uM incubated for 48 hrs by MTT assay relative to control; assay type: functional; settings: read-out: Activity; how it was run: as §1
[1] = Antiproliferative activity against human HUVEC cells assessed as cell growth at 10 uM incubated for 48 hrs by MTT assay relative to control; assay type: toxicity, cell-based; settings: read-out: Activity; how it was run: as §1
SK-BR-3 = experiment: Antiproliferative activity against human SK-BR-3 cells assessed as cell growth at 10 uM incubated for 48 hrs by MTT assay relative to control; assay type: functional; settings: read-out: Activity; how it was run: as §1
A549 = experiment: Antiproliferative activity against human A549 cells assessed as cell growth at 10 uM incubated for 48 hrs by MTT assay relative to control; assay type: functional; settings: read-out: Activity; how it was run: as §1
SK-MEL-28 = experiment: Antiproliferative activity against human SK-MEL-28 cells assessed as cell growth at 10 uM incubated for 48 hrs by MTT assay relative to control; assay type: functional; settings: read-out: Activity; how it was run: as §1
[2] = Antiproliferative activity against human GM06114 cells assessed as cell growth at 10 uM incubated for 48 hrs by MTT assay relative to control; assay type: toxicity, cell-based; settings: read-out: Activity; how it was run: as §1
HepG2 = experiment: Antiproliferative activity against human HepG2 cells assessed as cell growth at 10 uM incubated for 48 hrs by MTT assay relative to control; assay type: functional; settings: read-out: Activity; how it was run: as §1
HUVEC [3] = experiment: Anti-angiogenetic activity in human HUVEC cells assessed as reduction in tube length at 10 uM incubated for 12 hrs by microscopy; assay type: functional, cell-based
How it was run: (§2)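 HUVEC seeded at 2 × 10⁴ cells/well onto gelled Matrigel (mixed 1:1 with EGM-2, set 30 min at 37 °C). Cells were exposed to test agents at 10 μM for 12 h with no stimulus; untreated wells served as control. Tube long axis and branching points were counted in 10 random fields per well at 10× (Angiogenesis Analyzer), giving mean tube length per well. Mean of at least three independent experiments.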

HUVEC [4] = experiment: Anti-angiogenetic activity in human HUVEC cells assessed as reduction in tube branching at 10 uM incubated for 12 hrs by microscopy; assay type: functional, cell-based; how it was run: as §2
HUVEC [5] = experiment: Anti-angiogenetic activity in human HUVEC cells assessed as relative tube length at 10 uM incubated for 12 hrs by microscopy; assay type: functional; how it was run: as §2
HUVEC [6] = experiment: Anti-angiogenetic activity in human HUVEC cells assessed as number of tube branching points at 10 uM incubated for 12 hrs by microscopy; assay type: functional; how it was run: as §2
HUVEC [7] = experiment: Inhibition of cell invasion in human HUVEC cells assessed as number of cells at 10 uM incubated for 24 hrs by transwell assay; assay type: functional
How it was run: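 Transwell inserts with 8.0 pore size were coated with Matrigel 1:3 in serum-free medium. HUVEC (2 × 10⁴/insert) went in serum-free medium in the upper chamber, with treatments (10 μM) in growth medium below, for 24 h at 37 °C. Filters were fixed in 4 % paraformaldehyde then methanol and stained with 0.5 % crystal violet. Cells on the lower surface were counted in ten random fields at 10×. n = 3.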

HUVEC [8] = experiment: Effect on conformation of actin filament organization in human HUVEC cells at 10 uM treated for 24 hrs by immunofluorescence assay; assay type: functional, cell-based
How it was run: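 HUVEC were left untreated or treated 24 h at 10 μM final. Cells were then fixed on coverslips in 4 % paraformaldehyde, permeabilized with 0.2 % Triton X-100 and blocked with 20 % goat serum. F-actin was stained with FITC-phalloidin (5 µg/ml, 2 h, room temperature, dark) and nuclei with Hoechst 33342. Cells were imaged by confocal microscopy.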

[9] = Effect on intracellular calcium signaling in human HUVEC cells assessed as inhibition of calcium mobilization by measuring fluorescence intensity at 10 uM incubated for 1 hr by Fluo-4 a.m. cytofluorimetric assay relative to control; assay type: functional; parameters: scale not given: the % may be the effect or the level left
How it was run: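 Trypsinized HUVEC at 5 × 10⁵/ml were treated with compounds at 10 μM in PBS for 1 h at room temperature, washed, then loaded with 2.5 μM Fluo-4 AM (0.06 % DMSO final) for 45 min at 37 °C. Fluorescence was read by flow cytometry with a 530/30 filter. Ionomycin served as positive control and EDTA (added 15 min before) as negative control. n = 3, mean ± SD.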

Structure (SMILES)	growth at 10 µM (HeLa) [%]	growth at 10 µM (MCF7) [%]	growth at 10 µM (MDA-MB-231) [%]	growth at 10 µM (SK-OV-3) [%]	viability at 48 h, 10 µM [1] [%]	growth at 10 µM (SK-BR-3) [%]	growth at 10 µM (A549) [%]	growth at 10 µM (SK-MEL-28) [%]	viability at 48 h, 10 µM [2] [%]	growth at 10 µM (HepG2) [%]	Activity (HUVEC [3])	Activity (HUVEC [4])	Activity (HUVEC [5])	Activity (HUVEC [6])	Activity (HUVEC [7])	Activity (HUVEC [8])	Activity [9] [%]
CCOC(=O)c1c(Nc2ccc(Cl)c(Cl)c2)nn(CC(O)c2ccccc2)c1N (stereo not drawn)	74	88	144	111	93	111	70	135	77	100							
CCOC(=O)c1c(Nc2ccc(OC)cc2)nn(CC(O)c2ccccc2)c1N (stereo not drawn)	111	98	147	102	99	115	100	134	70	115							
CCOC(=O)c1c(Nc2cccc(Cl)c2)nn(CC(O)c2ccccc2)c1N (stereo not drawn)	113	101	135	100	93	120	88	144	65	113	Active	Active					
CCCC(O)Cn1nc(Nc2ccc(Cl)c(Cl)c2)c(C(=O)OCC)c1N (stereo not drawn)	119	107	176	116	93	127	94	137	87	116	Active	Active					
CCOC(=O)c1c(Nc2ccc(C)cc2)nn(CC(O)c2ccccc2)c1N (stereo not drawn)													48	17			
CCOC(=O)c1c(Nc2ccccc2Cl)nn(CC(O)c2ccccc2)c1N (stereo not drawn)	98	112	115	100	93	117	72	136	63	111							
CCCC(O)Cn1nc(Nc2ccccc2Cl)c(C(=O)OCC)c1N (stereo not drawn)	116	110	107	102	95	121	106	132	85	119							
CCCC(O)Cn1nc(Nc2cccc(C(F)(F)F)c2)c(C(=O)OCC)c1N (stereo not drawn)	77	80	109	102	100	118	66	113	71	69							
CCOC(=O)c1c(Nc2cccc3ccccc23)nn(CC(O)c2ccccc2)c1N (stereo not drawn)	104	97	149	116	98	118	88	141	81	118	Active	Active	<20	<15			
CCCC(O)Cn1nc(Nc2ccc(OC)cc2)c(C(=O)OCC)c1N (stereo not drawn)	111	109	143	110	95	106	98	120	75	110	Active	Active					
CCOC(=O)c1c(Nc2cccc(C(F)(F)F)c2)nn(CC(O)c2ccccc2)c1N (stereo not drawn)	107	99	162	108	92	122	88	124	80	131							
CCCC(O)Cn1nc(Nc2ccc(C)cc2)c(C(=O)OCC)c1N (stereo not drawn)	109	111	158	119	96	123	92	137	72	119	Active	Active	<20	<15			
CCCC(O)Cn1ncc(C(=O)OCC)c1NC(=O)Nc1cccc(C(F)(F)F)c1 (stereo not drawn)													21	19	383	Active	20
CCCC(O)Cn1nc(Nc2cccc3ccccc23)c(C(=O)OCC)c1N (stereo not drawn)	82	109	106	108	94	110	86	103	104	104			<20	<15			
